Screens deposited in PubChem BioAssay by several laboratories.
Compounds with a hit are over-represented: about 3.1% of the library has one in this group of screens.
ATG4B inh: blocks human ATG4B protease cleavage of LC3 substrate; 340,000 tested, 0.51% active; inhibition, % at 8.33 µM; AID 504462; ATG4B cleavage of LC3-PLA2, NBD-HPC fluorescence, 1 h; Q9Y4P1; in the data active = inhibition above about 40%
Target sequence (Q9Y4P1 whole entry, looked up): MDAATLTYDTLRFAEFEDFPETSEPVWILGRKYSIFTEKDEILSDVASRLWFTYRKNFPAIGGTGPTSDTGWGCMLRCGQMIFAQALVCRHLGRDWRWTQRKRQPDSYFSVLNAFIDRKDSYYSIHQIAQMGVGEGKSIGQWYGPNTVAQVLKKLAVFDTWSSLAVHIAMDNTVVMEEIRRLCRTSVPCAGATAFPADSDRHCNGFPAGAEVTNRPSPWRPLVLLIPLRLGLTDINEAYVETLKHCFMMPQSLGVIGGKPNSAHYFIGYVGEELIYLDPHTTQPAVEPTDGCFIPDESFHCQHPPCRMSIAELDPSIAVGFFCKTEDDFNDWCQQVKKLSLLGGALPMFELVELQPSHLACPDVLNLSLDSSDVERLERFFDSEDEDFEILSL
rCAG binder: r(CAG) repeat RNA binding; 370,000 tested, 1.3% active; inhibition, % at 3 µM; TO-PRO-1 dye displacement fluorescence;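 active = inhibition above the plate cutoff, the mean of all test compounds on that plate plus 3 SD, cut at about 35% in these data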;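 note: 0% = DMSO alone and 100% = 100 µM mitoxantrone as full dye displacement; higher means more dye released from RNA so lower well fluorescence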
UHRF1 binding: blocks human UHRF1 binding to methylated DNA; inhibition, % at 4.4 µM; 370,000 tested, 0.75% active; Q96T88; UHRF1 binding to methylated oligo, TR-FRET; in the data active = inhibition above about 21%;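 note: UHRF1 SRA domain binding a hemimethylated CpG hairpin DNA probe; 0% = median of test compound wells and 100% = reference inhibitor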
CSN inh: blocks human CSN-mediated cullin deneddylation; Q92905; inhibition, % at 12.5 µM; 360,000 tested, 0.38% active; Purified CSN, SCF-Nedd8-OG deneddylation, fluorescence polarization;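 active = pattern-corrected inhibition above about 35%, with an unprinted fluorescence ratio check between 0.5 and 1.5, limit read from the data, passing the limit was not always enough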;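 note: 0% = enzyme with substrate and 100% = substrate without enzyme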
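Assay system: purified human Csn5 enzyme expressed in HEK293T cells; measure: % inhibition; also added: SCFSkp2-Nedd8OG substrate at 10 nM final; technique: fluorescence polarization; times: reaction 90 min, room temperature; medium: Tris buffer pH 7.5, NaCl, DTT, Tween-20, trehalose, ovalbumin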
LEDGF integ inh: blocks HIV-1 LEDGF/p75-dependent DNA integration | 370,000 tested, 0.64% active | inhibition, % at 3.7 µM | TR-FRET IN-LEDGF/p75 DNA integration, Eu/Cy5;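 active = inhibition above the screen-wide mean plus 3 SD, cut at about 13% in these data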;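 note: signal is the Cy5 over europium emission ratio at 671 and 618 nm; 0% = plate median of compound wells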
MBD2 inh: blocks human MBD2 binding to methylated DNA; Q9UBB5; TR-FRET, MBD2 binding to methylated oligonucleotide; inhibition, % at 4.4 µM; 370,000 tested, 0.31% active; in the data active = inhibition above about 13%
rCAG binder conf: r(CAG) RNA repeat binding, confirmation. shares compounds with rCAG binder. TO-PRO-1 dye displacement fluorescence. inhibition, % at 3 µM. 4,300 tested, 70% active. AID 652065;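 active = inhibition above a per-plate cutoff, the mean inhibition of sample wells plus 3 SD, cut at about 35% in these data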;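 note: loss of TO-PRO-1 fluorescence as compound displaces dye from 1x1 AA loop RNA; 0% = DMSO only wells and 100% = 100 µM mitoxantrone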
DNA CAG counter: disrupts DNA CAG TO-PRO-1 complex, flagging rCAG hits; shares compounds with rCAG binder; inhibition, % at 3 µM; 4,300 tested, 94% active; d(CAG) DNA oligo TO-PRO-1 dye displacement, fluorescence; AID 652068;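 active = inhibition above its plate's cutoff, the mean test-well inhibition plus 3 SD, cut at about 4.8% in these data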;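 note: 0% = DNA dye mix with DMSO and 100% = 100 µM mitoxantrone; hits displace the dye from DNA and so lower well fluorescence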
DNA CAG DR: DNA CAG dye complex inhibition, dose response counter-screen; shares compounds with rCAG binder; DNA CAG/GTC duplex TO-PRO-1 dye displacement fluorescence; IC50, µM; 250 tested, 20% active; AID 686960; in the data active = IC50 below about 10 µM
* hit, by the source's call.

For CC1(C(=O)NS(=O)(=O)c2ccccc2Cl)CCN1C(=O)C1(c2ccc(Cl)cc2)CC1 (stereo unspecified) the results were rCAG binder 36*, UHRF1 binding 12, CSN inh 1, LEDGF integ inh 2, MBD2 inh 2, rCAG binder conf 28 and DNA CAG counter 5.1*.
Screening COc1ccc(N(C(=O)Cc2cccs2)C(C(=O)NC2CCCCC2)c2cccn2C)cc1OC (stereo unspecified) returned ATG4B inh -9, rCAG binder -8, UHRF1 binding -4, CSN inh 3, LEDGF integ inh -4 and MBD2 inh -9.
CSC1=NSC2=NC(=O)/C(=C\c3ccc(OC(=O)c4ccco4)cc3)C(=N)N12 was read as ATG4B inh 10, rCAG binder 38*, UHRF1 binding -2, CSN inh 11, LEDGF integ inh 3, MBD2 inh 0, rCAG binder conf 43* and DNA CAG counter 13*.
Cc1ccccc1S(=O)(=O)Nc1ncnc2scc(-c3ccccc3)c12 was read as ATG4B inh 3, rCAG binder 55*, UHRF1 binding -2, CSN inh -10, LEDGF integ inh -1, MBD2 inh 2, rCAG binder conf 50* and DNA CAG counter 16*.
For CC(=O)NC(C)C(=O)N1CCCC1C(=O)N1CCCC1C(=O)NC(C)C(=O)NC1C(=O)NC(CC(C)C)C(=O)NC2CCCCNC(=O)CCC(C(=O)NC(Cc3ccc(O)cc3)C(=O)O)NC(=O)C3CCC(=O)OCC(NC(=O)C4CCCN4C(=O)C(Cc4c[nH]c5ccccc45)NC2=O)C(=O)NC(CC(=O)OC1C)C(=O)NC(Cc1c[nH]c2ccccc12)C(=O)N3 (stereo unspecified) the results were rCAG binder 18, UHRF1 binding -10, LEDGF integ inh 0 and MBD2 inh 10.
CCOc1ccccc1-n1c(=S)sc2c(=O)n(-c3ccc(F)cc3)c(SCC(=O)O)nc21 was read as ATG4B inh -11, rCAG binder 25, UHRF1 binding 4, CSN inh 1, LEDGF integ inh -4 and MBD2 inh 3.
Screening O=C(Nc1ccccc1)/C(=C\c1ccncc1)NC(=O)c1ccccc1 returned ATG4B inh -7, rCAG binder -2, UHRF1 binding -1, CSN inh -1, LEDGF integ inh 1 and MBD2 inh -1.
For CCCCCCNC(=O)C1CSCCS(=O)(=O)N1Cc1ccc(F)cc1 (stereo unspecified) the results were rCAG binder -3, UHRF1 binding 0, LEDGF integ inh -3 and MBD2 inh -10.
`CCOC(=O)[C@]12CCCCC/C=C\1N(CCc1ccc(Cl)cc1)C(=O)[C@H]2CC(=O)N1CCCCC1` gave rCAG binder 3, UHRF1 binding 1, LEDGF integ inh -1 and MBD2 inh -2.
Screening CCCc1cc(=O)oc2cc(C)c(CN3CCCC3)c(O)c12 returned ATG4B inh 9, rCAG binder 37*, UHRF1 binding 10, CSN inh 24, LEDGF integ inh 13*, MBD2 inh 7, rCAG binder conf 24 and DNA CAG counter 12*.
For O=C(Nc1cc(S(=O)(=O)Nc2ccc(Cl)cc2)ccc1O)c1ccc(S(=O)(=O)N2CCCCCC2)cc1 the results were ATG4B inh 18, rCAG binder 47*, UHRF1 binding -1, CSN inh 29, LEDGF integ inh 1, MBD2 inh 5, rCAG binder conf 73* and DNA CAG counter 38*.
For CC(C)Cc1csc(NC(=O)c2ccccc2Cl)c1C(=O)O the results were ATG4B inh 11, rCAG binder 6, UHRF1 binding 10, CSN inh -1, LEDGF integ inh 0 and MBD2 inh 3.
`Cc1ccc(S(=O)(=O)N2[C@@H](c3ccc(C#N)cc3)C(C(=O)O)=C[C@H]2CC2CCCC2)cc1` gave ATG4B inh 5, rCAG binder 69*, UHRF1 binding -3, CSN inh 1, LEDGF integ inh 0, MBD2 inh -3, rCAG binder conf 59* and DNA CAG counter 25*.
